Screening results from PubChem BioAssay.
Hits are enriched below; roughly 1.9% of the tested compounds scored in any of these assays.
PP5 primary: inhibitors of human protein phosphatase 5 (PP5) | purified PP5c, OMFP substrate fluorescence | inhibition, % at 6.7 µM | hit rate 0.18% among 320,000;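 active = inhibition above the campaign's mean inhibition across all tested compounds plus 3 SD, cut at about 9.5% in these data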;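 also: 0% = DMSO only and 100% = 100 µM cantharidin control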
STEP inh: STEP (human) phosphatase inhibition; P54829; recombinant STEP, OMFP fluorogenic substrate, fluorescence; inhibition, % at 20 µM; hit rate 0.25% among 360,000; AID 588621;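 active = inhibition at 20 µM, scaled per plate between control wells, above about 37%, limit read from the data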;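 also: 0% = DMSO with enzyme and substrate and 100% = substrate only without enzyme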
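material = STEP tyrosine phosphatase | reagent = fluorogenic phosphatase substrate OMFP at 25 µM final | doses = single compound dose of 20 µM, 1% DMSO final | schedule = 20 min reaction, room temperature, in the dark | measured by = fluorescence, 480/540 nm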
Scp-1 inhibitor: inhibitors of human Scp-1 phosphatase | Q9GZU7 | Recombinant Scp1, phosphopeptide, malachite green phosphate absorbance | inhibition, % at 20 µM | hit rate 0.88% among 340,000 | AID 493091;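 active = inhibition above about 50% at 20 µM, limit read from the data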;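 also: plate controls were DMSO wells with enzyme for no effect and wells lacking enzyme for full effect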
Target sequence (Q9GZU7 76-261 limits assumed): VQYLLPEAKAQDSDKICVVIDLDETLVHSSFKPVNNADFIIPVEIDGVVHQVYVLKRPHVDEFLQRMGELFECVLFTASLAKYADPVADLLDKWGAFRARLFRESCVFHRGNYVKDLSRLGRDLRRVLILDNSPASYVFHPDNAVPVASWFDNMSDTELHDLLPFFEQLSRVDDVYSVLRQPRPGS
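Test system – truncated SCP-1 phosphatase (76-261aa) · Reagent – Phosphorylated 17-residue peptide substrate · Incubation – 45 min room-temperature reaction, 5 min colour, 30 min stabiliser · Detection – colorimetric phosphate reagent with accelerator and stabiliser, absorbance at 630 nm · Measure – % inhibition at 20 µM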
PP1 inh: PP1-alpha (human) inhibition in PP5 counter-screen | hit rate 0.9% among 320,000 | P62136 | purified PP1alpha, OMFP fluorescence | inhibition, % at 6.7 µM;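 active = inhibition above the mean inhibition of all tested compounds plus 3 SD, computed separately for each screening campaign, cut at about 15% in these data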
LMPTP block: LMPTP (human) inhibition; AID 651560; recombinant LMPTP-A, OMFP fluorogenic substrate, fluorescence intensity; hit rate 0.22% among 360,000; inhibition, % at 20 µM;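 active = compounds that cut the enzyme signal by at least half of the control window in the single-dose screen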;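 also: plate controls were DMSO wells with enzyme plus substrate for no effect and substrate without enzyme for full effect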
Target sequence (P24666 whole entry, looked up): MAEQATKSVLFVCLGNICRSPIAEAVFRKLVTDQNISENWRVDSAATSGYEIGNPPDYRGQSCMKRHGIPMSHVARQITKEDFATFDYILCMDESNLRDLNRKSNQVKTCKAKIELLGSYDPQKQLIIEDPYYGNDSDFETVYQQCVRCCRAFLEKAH
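test system = LMPTP-A | amount = 0.625 nM LMPTP-A final | reagent = fluorogenic phosphatase substrate OMFP at 400 µM final | incubation = 50 min at room temperature | benchmarks = no-enzyme low control, uninhibited high control | medium = Bis-Tris pH 6.0, DTT, detergent | signal = fluorescence intensity of OMFP turnover product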
PP1 confirm: human PP1 phosphatase inhibition, confirmation; inhibition, % at 6.7 µM; hit rate 52% among 1,900; shares compounds with PP1 inh; AID 2358; purified PP1alpha, OMFP substrate fluorescence;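 active = mean PP1 inhibition above a set limit taken from the earlier primary screen, cut at about 15% in these data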
PP5 counter: PP5 phosphatase inhibition, counter-screen for PP1 inhibitors; shares compounds with PP1 inh; purified PP5c, OMFP fluorescence; inhibition, % at 6.7 µM; hit rate 4% among 1,900; AID 2360;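 active = mean PP5 inhibition over triplicate wells above about 9.5% taken from the earlier PP1 screen, limit read from the data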
Active calls of the source: *.

How did O=C(CSc1nc2ccccc2c(=O)n1Cc1ccccc1)Nc1ccc(Br)cc1C(=O)O do in these assays?
PP5 primary: 3; STEP inh: 1; Scp-1 inhibitor: -1; PP1 inh: 20*; LMPTP block: 1; PP1 confirm: 15*; PP5 counter: 4

How did CCOc1ccc(CN(C)CC(=O)Nc2ccccc2C(=O)NC2CC2)cc1 do in these assays?
STEP inh: -1; Scp-1 inhibitor: -6; LMPTP block: 0

Results for O=C(O)c1ccccc1-c1nc2ccccc2c(=O)n1O ?
PP5 primary: 4; STEP inh: 0; Scp-1 inhibitor: 2; PP1 inh: 25*; LMPTP block: 2; PP1 confirm: 30*; PP5 counter: 1

Results for CCCCN(CC)S(=O)(=O)c1ccc(C(=O)Nc2nnc(COC)o2)cc1 ?
PP5 primary: 4; STEP inh: 6; Scp-1 inhibitor: -7; PP1 inh: 19*; LMPTP block: -4; PP1 confirm: 6; PP5 counter: -1

How did Cc1ccc(CN2CCNC(=O)C2CC(=O)NC2CCCCCC2)cc1 (stereo not drawn) do in these assays?
PP5 primary: -1; STEP inh: 5; Scp-1 inhibitor: -7; PP1 inh: 0; LMPTP block: 0

Results for O=C(Nc1nccs1)c1ccc(-c2ccc([N+](=O)[O-])cc2)o1 ?
PP5 primary: -1; STEP inh: 2; Scp-1 inhibitor: 9; PP1 inh: 18*; LMPTP block: 28; PP1 confirm: 23*; PP5 counter: -1

How did O=C(Nc1nc(-c2ccccn2)cs1)C1CC(=O)N(c2ccc3c(c2)OCCO3)C1 (stereo not drawn) do in these assays?
PP5 primary: 5; STEP inh: 0; Scp-1 inhibitor: -1; PP1 inh: 45*; LMPTP block: 20; PP1 confirm: 55*; PP5 counter: -2

What do the screens show for `O=C(O)c1ccc(N/N=C/c2ccc(-c3cc(Cl)ccc3Cl)o2)cc1`?
PP5 primary: -1; STEP inh: 2; Scp-1 inhibitor: 11; PP1 inh: 18*; LMPTP block: 5; PP1 confirm: 19*; PP5 counter: -3

How did Cc1noc(/C=C/c2ccco2)c1S(=O)(=O)N1CCC(C(=O)N(C)Cc2ccccc2)CC1 do in these assays?
PP5 primary: 4; STEP inh: 2; Scp-1 inhibitor: -12; PP1 inh: 19*; LMPTP block: 2; PP1 confirm: 11; PP5 counter: 0

Results for Cc1cc(/C=N/NC(N)=S)c(C)n1-c1ccc(Br)cc1 ?
PP5 primary: 2; STEP inh: 1; Scp-1 inhibitor: 7; PP1 inh: 25*; LMPTP block: 3; PP1 confirm: 16*; PP5 counter: -4

What do the screens show for `O=C(O)c1cccc2c1-c1ccc(Cl)cc1C2=O`?
STEP inh: -2; Scp-1 inhibitor: 0; LMPTP block: -3

Results for COc1cccc(/C=N/NC(=O)N/N=C/c2cccc(OC)c2O)c1O ?
PP5 primary: 0; STEP inh: 1; Scp-1 inhibitor: -15; PP1 inh: 21*; LMPTP block: 1; PP1 confirm: 16*; PP5 counter: -7

How did CCCCCOC(=O)Cn1c(=O)oc2ccccc21 do in these assays?
PP5 primary: 4; STEP inh: 2; Scp-1 inhibitor: -9; PP1 inh: 8; LMPTP block: -1

How did O=[N+]([O-])c1cc(/C=N/Nc2nc3ccccc3[nH]2)c(O)cc1O do in these assays?
PP5 primary: 1; Scp-1 inhibitor: 56*; PP1 inh: 18*; PP1 confirm: 31*; PP5 counter: 0

What do the screens show for `COc1cc(C(=O)NCc2cccc3ccccc23)cc(Cl)c1OC`?
PP5 primary: 4; STEP inh: 1; Scp-1 inhibitor: -10; PP1 inh: 3; LMPTP block: 2

How did Cc1ccc(C(c2cc(Cl)c3cccnc3c2O)N2CCN(C)CC2)cc1 (stereo not drawn) do in these assays?
PP5 primary: 5; STEP inh: 0; Scp-1 inhibitor: -12; PP1 inh: 27*; LMPTP block: -1; PP1 confirm: 11; PP5 counter: -3

Results for O=[N+]([O-])c1cccc(/C=C/c2ccc3cccc(O)c3n2)c1 ?
PP5 primary: 2; STEP inh: 0; Scp-1 inhibitor: -2; PP1 inh: 25*; LMPTP block: -1; PP1 confirm: 21*; PP5 counter: -7

How did COc1ccc(C2=CC3=C(Br)C(=O)C(C)(O)C(=O)C3=CO2)cc1 (stereo not drawn) do in these assays?
PP5 primary: 5; STEP inh: -1; Scp-1 inhibitor: 0; PP1 inh: -5; LMPTP block: -2

How did O=C(CN1C(=O)COc2ccc(Cl)cc21)N1CCc2ccccc21 do in these assays?
PP5 primary: 1; STEP inh: -1; Scp-1 inhibitor: 0; PP1 inh: 18*; LMPTP block: 0; PP1 confirm: 11; PP5 counter: -4

What do the screens show for `O=C1C=C(OCCF)CC(c2cccc(Cl)c2)O1` (stereo not drawn)?
LMPTP block: -1

What do the screens show for `FC(F)(F)c1cnc(/C=C/Nc2ccccc2Cl)c(Cl)c1`?
PP5 primary: 0; STEP inh: 8; Scp-1 inhibitor: -2; PP1 inh: -2; LMPTP block: 2

What do the screens show for `COc1ccc(Cn2c(SCc3cc(C)ccc3C)nc3cc(OC)c(OC)cc3c2=N)cc1`?
PP5 primary: 5; STEP inh: 14; Scp-1 inhibitor: 2; PP1 inh: 23*; LMPTP block: 23; PP1 confirm: 6; PP5 counter: 3

How did CC(=O)N/N=C/c1cc(C(C)(C)C)cc(/C=N/NC(C)=O)c1O do in these assays?
PP5 primary: 0; STEP inh: 0; Scp-1 inhibitor: -1; PP1 inh: -5; LMPTP block: 0

What do the screens show for `CCOc1ccc(N2CC(C(=O)Nc3cccc(S(=O)(=O)N4CCCCC4)c3)CC2=O)cc1` (stereo not drawn)?
PP5 primary: 3; STEP inh: -1; Scp-1 inhibitor: -6; PP1 inh: -4; LMPTP block: 1

How did O=C(CCC(=O)N/N=C/c1ccco1)N/N=C/c1ccco1 do in these assays?
PP5 primary: 0; STEP inh: 8; Scp-1 inhibitor: -13; PP1 inh: -3; LMPTP block: 1

How did Cc1ccc(C(=O)c2ccccc2C(=O)OCC(=O)Nc2ccc(SC(F)F)cc2)cc1 do in these assays?
PP5 primary: -2; STEP inh: 0; Scp-1 inhibitor: -16; PP1 inh: -1; LMPTP block: 5

Results for CC(NS(=O)(=O)OCC(Cl)(Cl)Cl)c1ccc(C(C)(C)C)cc1 (stereo not drawn) ?
PP5 primary: 8; STEP inh: -5; Scp-1 inhibitor: 2; PP1 inh: 19*; LMPTP block: 1; PP1 confirm: 2; PP5 counter: 3
